The record followed here is ChEMBL document CHEMBL3351454, “Design, synthesis, antimicrobial evaluation and molecular docking studies of some new thiophene, pyrazole and pyridone derivatives bearing sulfisoxazole moiety” (2014).

Converted amounts (≈) assume the structure as drawn.

The first assay has as its system Streptococcus pneumoniae. The experiment in a line: Antimicrobial activity against Streptococcus pneumoniae RCMB 010010 assessed as inhibition zone at 5 mg/ml after 24 hrs. As to conditions: RCMB 010010, 24 h, read-out: IZ. The class given is functional. The method in brief: (§1)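 Agar diffusion on nutrient agar seeded with 10^6 CFU/mL bacteria. Filter-paper disks were loaded with 100 µL of a 5 mg/mL compound solution in DMF, with a DMF-only control. Incubation was 37 °C for 24 h. Inhibition zone in mm (mean ± SD, triplicate plates) was measured beyond the 6 mm diameter.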
With `COc1ccc(-c2[nH]nc(N)c2C(=O)Nc2ccc(S(=O)(=O)Nc3onc(C)c3C)cc2)cc1`, the zone of inhibition at 5000 µg/mL stood at 22 mm.
Take `COc1ccc(-c2c(C#N)c(N)n(-c3ccc(S(=O)(=O)Nc4onc(C)c4C)cc3)c(=O)c2C#N)cc1`: the zone of inhibition at 5000 µg/mL is 20.3 mm.

A further assay concerns Streptococcus pneumoniae. The experiment in a line: Antimicrobial activity against Streptococcus pneumoniae RCMB 010010 assessed as absence of turbidity after 24 hrs. The class given is functional. Conditions: RCMB 010010, 24 h. In outline:
(§2)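 Broth microdilution in Müller–Hinton broth. DMF stocks at 1000 µg/mL were diluted in broth to give twofold serial dilutions over 500–0.007 µg/mL. Bacterial inoculum was about 10^6 CFU/mL in 96-well plates, sealed and incubated at 37 °C for 24 h in a humid chamber. MIC was taken as the lowest concentration with no visible turbidity. DMF and uninoculated-medium controls were included. Only compounds giving zones >10 mm were tested.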
The MIC is the lowest concentration found to suppress growth. As for `COc1ccc(-c2[nH]nc(N)c2C(=O)Nc2ccc(S(=O)(=O)Nc3onc(C)c3C)cc2)cc1`, the minimal inhibitory concentration (MIC) came to 0.49 µg/mL (≈ 1.02 µM).
The same measure, in the same setting: then `COc1ccc(-c2c(C#N)c(N)n(-c3ccc(S(=O)(=O)Nc4onc(C)c4C)cc3)c(=O)c2C#N)cc1`, with 0.98 µg/mL (≈ 1.9 µM).

The next assay has as its system Bacillus subtilis. The experiment in a line: Antimicrobial activity against Bacillis subtilis RCMB 010067 assessed as inhibition zone at 5 mg/ml after 24 hrs. Conditions: RCMB 010067, 24 h, read-out: IZ. The class given is functional. The method in brief: as §1
In the case of `COc1ccc(-c2[nH]nc(N)c2C(=O)Nc2ccc(S(=O)(=O)Nc3onc(C)c3C)cc2)cc1`, the zone of inhibition at 5000 µg/mL was 20.4 mm.
The same measure, in the same setting: the value for `COc1ccc(-c2c(C#N)c(N)n(-c3ccc(S(=O)(=O)Nc4onc(C)c4C)cc3)c(=O)c2C#N)cc1` was 22.2 mm.

Another assay concerns Bacillus subtilis. The experiment in a line: Antimicrobial activity against Bacillis subtilis RCMB 010067 assessed as absence of turbidity after 24 hrs. The format is functional. Conditions: RCMB 010067, 24 h. In outline:
as §2
As for `COc1ccc(-c2[nH]nc(N)c2C(=O)Nc2ccc(S(=O)(=O)Nc3onc(C)c3C)cc2)cc1`, the MIC is 1.95 µg/mL (≈ 4.04 µM).
Same read-out and setting: then `COc1ccc(-c2c(C#N)c(N)n(-c3ccc(S(=O)(=O)Nc4onc(C)c4C)cc3)c(=O)c2C#N)cc1`, with 0.49 µg/mL (≈ 0.949 µM).

In the next assay the test system is Staphylococcus epidermidis. The experiment in a line: Antimicrobial activity against Staphylococcus epidermidis RCMB 010024 assessed as inhibition zone at 5 mg/ml after 24 hrs. The class given is functional. Conditions: RCMB 010024, 24 h, read-out: IZ. The method in brief: as §1
Regarding `COc1ccc(-c2[nH]nc(N)c2C(=O)Nc2ccc(S(=O)(=O)Nc3onc(C)c3C)cc2)cc1`, the zone of inhibition at 5000 µg/mL came out at 18.9 mm.
Still for that read-out and setting: then `COc1ccc(-c2c(C#N)c(N)n(-c3ccc(S(=O)(=O)Nc4onc(C)c4C)cc3)c(=O)c2C#N)cc1`, with 18.1 mm.

The next assay relates to Staphylococcus epidermidis. The experiment in a line: Antimicrobial activity against Staphylococcus epidermidis RCMB 010024 assessed as absence of turbidity after 24 hrs. The class given is functional. As to conditions: RCMB 010024, 24 h. In outline:
as §2
In the case of `COc1ccc(-c2[nH]nc(N)c2C(=O)Nc2ccc(S(=O)(=O)Nc3onc(C)c3C)cc2)cc1`, the MIC is 3.9 µg/mL (≈ 8.08 µM).
Regarding `COc1ccc(-c2c(C#N)c(N)n(-c3ccc(S(=O)(=O)Nc4onc(C)c4C)cc3)c(=O)c2C#N)cc1`, the minimal inhibitory concentration (MIC) worked out at 7.81 µg/mL (≈ 15.1 µM).

Another assay relates to Escherichia coli. The experiment in a line: Antimicrobial activity against Escherichia coli RCMB 010052 assessed as inhibition zone at 5 mg/ml after 24 hrs. The class given is functional. As to conditions: RCMB 010052, 24 h, read-out: IZ. In outline: as §1
Consider `COc1ccc(-c2[nH]nc(N)c2C(=O)Nc2ccc(S(=O)(=O)Nc3onc(C)c3C)cc2)cc1`, for which the zone of inhibition at 5000 µg/mL was determined as 17.8 mm.
On the same count and under the same terms, the value for `COc1ccc(-c2c(C#N)c(N)n(-c3ccc(S(=O)(=O)Nc4onc(C)c4C)cc3)c(=O)c2C#N)cc1` was 16.2 mm.

The subject of another assay is Escherichia coli. The experiment in a line: Antimicrobial activity against Escherichia coli RCMB 010052 assessed as absence of turbidity after 24 hrs. Conditions: RCMB 010052, 24 h. The class given is functional. The method in brief: as §2
`COc1ccc(-c2[nH]nc(N)c2C(=O)Nc2ccc(S(=O)(=O)Nc3onc(C)c3C)cc2)cc1`: the minimum inhibitory concentration (MIC) stood at 7.81 µg/mL (≈ 16.2 µM).
On the same count and under the same terms, the value for `COc1ccc(-c2c(C#N)c(N)n(-c3ccc(S(=O)(=O)Nc4onc(C)c4C)cc3)c(=O)c2C#N)cc1` was 31.2 µg/mL (≈ 60.5 µM).

The next assay has as its system Proteus vulgaris. The experiment in a line: Antimicrobial activity against Proteus vulgaris RCMB 010085 assessed as inhibition zone at 5 mg/ml after 24 hrs. Conditions: RCMB 010085, 24 h, read-out: IZ. The class given is functional. In outline: as §1
Take `COc1ccc(-c2[nH]nc(N)c2C(=O)Nc2ccc(S(=O)(=O)Nc3onc(C)c3C)cc2)cc1`: the zone of inhibition at 5000 µg/mL is 19.6 mm.
On the same count and under the same terms, the value for `COc1ccc(-c2c(C#N)c(N)n(-c3ccc(S(=O)(=O)Nc4onc(C)c4C)cc3)c(=O)c2C#N)cc1` was 17.2 mm.

Another assay relates to Proteus vulgaris. The experiment in a line: Antimicrobial activity against Proteus vulgaris RCMB 010085 assessed as absence of turbidity after 24 hrs. The format is functional. As to conditions: RCMB 010085, 24 h. In outline: as §2
Regarding `COc1ccc(-c2[nH]nc(N)c2C(=O)Nc2ccc(S(=O)(=O)Nc3onc(C)c3C)cc2)cc1`, the MIC stood at 1.95 µg/mL (≈ 4.04 µM).
On the same count and under the same terms, then `COc1ccc(-c2c(C#N)c(N)n(-c3ccc(S(=O)(=O)Nc4onc(C)c4C)cc3)c(=O)c2C#N)cc1`, with 15.6 µg/mL (≈ 30.3 µM).

The next assay concerns Klebsiella pneumoniae. The experiment in a line: Antimicrobial activity against Klebsiella pneumoniae RCMB 010093 assessed as inhibition zone at 5 mg/ml after 24 hrs. The format is functional. As to conditions: RCMB 010093, 24 h, read-out: IZ. The method in brief:
as §1
For `COc1ccc(-c2[nH]nc(N)c2C(=O)Nc2ccc(S(=O)(=O)Nc3onc(C)c3C)cc2)cc1`, the zone of inhibition at 5000 µg/mL worked out at 17.1 mm.
In the case of `COc1ccc(-c2c(C#N)c(N)n(-c3ccc(S(=O)(=O)Nc4onc(C)c4C)cc3)c(=O)c2C#N)cc1`, the zone of inhibition at 5000 µg/mL was 22.3 mm.

A further assay deals with Klebsiella pneumoniae. The experiment in a line: Antimicrobial activity against Klebsiella pneumoniae RCMB 010093 assessed as absence of turbidity after 24 hrs. Conditions: RCMB 010093, 24 h. The class given is functional. The method in brief: as §2
Take `COc1ccc(-c2[nH]nc(N)c2C(=O)Nc2ccc(S(=O)(=O)Nc3onc(C)c3C)cc2)cc1`: the MIC amounted to 15.6 µg/mL (≈ 32.4 µM).
Same read-out and setting: the value for `COc1ccc(-c2c(C#N)c(N)n(-c3ccc(S(=O)(=O)Nc4onc(C)c4C)cc3)c(=O)c2C#N)cc1` was 0.49 µg/mL (≈ 0.949 µM).

The test system of the next assay is Aspergillus fumigatus. The experiment in a line: Antifungal activity against Aspergillus fumigatus RCMB 02568 assessed as inhibition zone at 5 mg/ml after 48 hrs. The class given is functional. As to conditions: RCMB 02568, 48 h, read-out: IZ. In outline: (§3)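 Disk diffusion on nutrient agar seeded with 10^4 CFU/mL fungus. Sterile filter-paper disks carried 100 µL of a 5 mg/mL DMF solution, and DMF alone served as control. Plates were incubated at 25 °C for 48 h. Mean inhibition zone in mm ± SD was read beyond the 6 mm diameter, in triplicate.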
Regarding `COc1ccc(-c2[nH]nc(N)c2C(=O)Nc2ccc(S(=O)(=O)Nc3onc(C)c3C)cc2)cc1`, the zone of inhibition at 5000 µg/mL came out at 26.1 mm.
On the same count and under the same terms, then `COc1ccc(-c2c(C#N)c(N)n(-c3ccc(S(=O)(=O)Nc4onc(C)c4C)cc3)c(=O)c2C#N)cc1`, with 20.6 mm.

The subject of a further assay is Aspergillus fumigatus. The experiment in a line: Antifungal activity against Aspergillus fumigatus RCMB 02568 assessed as absence of turbidity after 48 hrs. The format is functional. Conditions: RCMB 02568, 48 h. The method in brief: (§4)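 Broth microdilution in Sabouraud liquid medium. DMF stocks at 1000 µg/mL were diluted in broth to give twofold serial dilutions over 500–0.007 µg/mL. Fungal inoculum was about 10^4 CFU/mL in 96-well plates, sealed and incubated at 25 °C for 48 h in a humid chamber. MIC was taken as the lowest concentration with no visible turbidity. DMF and uninoculated-medium controls were included.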
As to `COc1ccc(-c2[nH]nc(N)c2C(=O)Nc2ccc(S(=O)(=O)Nc3onc(C)c3C)cc2)cc1`, the MIC was found to be 0.03 µg/mL (≈ 0.0622 µM).
Same read-out and setting: then `COc1ccc(-c2c(C#N)c(N)n(-c3ccc(S(=O)(=O)Nc4onc(C)c4C)cc3)c(=O)c2C#N)cc1`, with 0.98 µg/mL (≈ 1.9 µM).

For the next assay, the system named is Syncephalastrum racemosum. The experiment in a line: Antifungal activity against Syncephalastrum racemosum RCMB 05922 assessed as inhibition zone at 5 mg/ml after 48 hrs. The format is functional. As to conditions: RCMB 05922, 48 h, read-out: IZ.
For `COc1ccc(-c2[nH]nc(N)c2C(=O)Nc2ccc(S(=O)(=O)Nc3onc(C)c3C)cc2)cc1`, the zone of inhibition at 5000 µg/mL was determined as 24.4 mm.
Same read-out and setting: the value for `COc1ccc(-c2c(C#N)c(N)n(-c3ccc(S(=O)(=O)Nc4onc(C)c4C)cc3)c(=O)c2C#N)cc1` was 19.7 mm.

The next assay relates to Syncephalastrum racemosum. The experiment in a line: Antifungal activity against Syncephalastrum racemosum RCMB 05922 assessed as absence of turbidity after 48 hrs. The class given is functional. Conditions: RCMB 05922, 48 h.
For `COc1ccc(-c2[nH]nc(N)c2C(=O)Nc2ccc(S(=O)(=O)Nc3onc(C)c3C)cc2)cc1`, the MIC is 0.12 µg/mL (≈ 0.249 µM).
Same read-out and setting: the value for `COc1ccc(-c2c(C#N)c(N)n(-c3ccc(S(=O)(=O)Nc4onc(C)c4C)cc3)c(=O)c2C#N)cc1` was 1.95 µg/mL (≈ 3.78 µM).

For the next assay, the system named is Geotrichum candidum. The experiment in a line: Antifungal activity against Geotrichum candidum RCMB 05097 assessed as inhibition zone at 5 mg/ml after 48 hrs. The class given is functional. As to conditions: RCMB 05097, 48 h, read-out: IZ. The method in brief:
as §3
On to `COc1ccc(-c2[nH]nc(N)c2C(=O)Nc2ccc(S(=O)(=O)Nc3onc(C)c3C)cc2)cc1`, for which the zone of inhibition at 5000 µg/mL was found to be 13.6 mm.
Turning to `COc1ccc(-c2c(C#N)c(N)n(-c3ccc(S(=O)(=O)Nc4onc(C)c4C)cc3)c(=O)c2C#N)cc1`, the zone of inhibition at 5000 µg/mL amounted to 20.9 mm.

For another assay, the system named is Geotrichum candidum. The experiment in a line: Antifungal activity against Geotrichum candidum RCMB 05097 assessed as absence of turbidity after 48 hrs. The class given is functional. As to conditions: RCMB 05097, 48 h. In outline: as §4
Consider `COc1ccc(-c2[nH]nc(N)c2C(=O)Nc2ccc(S(=O)(=O)Nc3onc(C)c3C)cc2)cc1`, for which the minimal inhibitory concentration (MIC) came out at 125 µg/mL (≈ 259 µM).
The same measure, in the same setting: the value for `COc1ccc(-c2c(C#N)c(N)n(-c3ccc(S(=O)(=O)Nc4onc(C)c4C)cc3)c(=O)c2C#N)cc1` was 0.98 µg/mL (≈ 1.9 µM).
